# Screening results from PubChem BioAssay.
# Shown are actives, neighbours in structure and some others; about 2.4% of the full set was active somewhere.
# HNF4A DNA FP – change in binding of human HNF4A to DNA, primary screen, biochemical, fluorescence polarization, FITC-DNA. Hepatocyte nuclear factor 4-alpha (Homo sapiens), P41235. 1 h. activity change, % at 10 µM. hit rate 0.3% among 360,000. AID 1224865, 2016; in the data active = activity change above about 30%, passing the limit was not always enough
# Tb MetRS inh – T. brucei MetRS inhibitors, primary screen, biochemical, luminescence; hit rate 0.4% among 360,000; inhibition, % at 11.9 µM; methionyl-tRNA synthetase (Trypanosoma brucei brucei); purified T. brucei MetRS, ATP depletion, Kinase-Glo luminescence;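 active = inhibition above a per-plate cutoff of the control wells' mean inhibition plus 3 SD, cut at about 5.5% in these data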;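 note: 0% = DMSO wells median and 100% = median of wells with control inhibitor compound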
#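 Material: T. brucei methionyl-tRNA synthetase, purified; reagent: substrates ATP, L-methionine and bulk Escherichia coli tRNA; dosing: 11.9 µM single point; timing: 15 min plus 2 h at 25 °C; detection: luminescence of leftover ATP; evaluation: % inhibition; control set: DMSO-only wells as low control; replicates: singlicate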
# Rpn11 block – Rpn11 (PSMD14) deubiquitinase inhibitors, primary screen, biochemical, fluorescence polarization, uHTS | 26S proteasome non-ATPase regulatory subunit 14 (Homo sapiens), O00487 | human 26S proteasome, Ub4-pepOG fluorescence polarization; 20S core pre-blocked with epoxomicin | inhibition, % at 20 µM | hit rate 0.59% among 360,000;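 active = inhibition at 20 µM, scaled to each plate's controls, above about 33%, limit read from the data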
# CSN inh – inhibitors of CSN-mediated cullin deneddylation, primary screen, biochemical, fluorescence polarization, uHTS | COP9 signalosome complex subunit 5 (Homo sapiens), Q92905 | Purified CSN, SCF-Nedd8-OG deneddylation | inhibition, % at 12.5 µM | hit rate 0.38% among 360,000 | AID 651999, 2013;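 active = pattern-corrected inhibition above about 35%, with an unprinted fluorescence ratio check between 0.5 and 1.5, limit read from the data, passing the limit was not always enough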;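 note: 0% = enzyme with substrate and 100% = substrate without enzyme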
#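 assay system = purified human Csn5 enzyme expressed in HEK293T cells | amount = 0.24 nM enzyme | buffer or medium = Tris/NaCl/DTT buffer, pH 7.5 | reagent = 10 nM SCFSkp2-Nedd8OG | compound = one concentration, 12.5 µM, 0.25% DMSO | times = 90 min reaction at room temperature | signal = FP | read-out basis = % inhibition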
# PREPL inh – PREPL enzyme inhibitors, primary screen, biochemical, fluorescence polarization; recombinant PREPL, fluorescence polarization activity-based probe; inhibition, % at 5.96 µM; hit rate 0.68% among 320,000; in the data active = inhibition above about 43%;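 note: 0% = enzyme with DMSO and 100% = wells lacking enzyme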
# Neddylation inh – inhibitors of cullin neddylation, primary screen, biochemical, TR-FRET, uHTS, NAE and Ubc12 | NEDD8-conjugating enzyme Ubc12 (Homo sapiens) + NEDD8-activating enzyme E1 regulatory … | inhibition, % at 25 µM | hit rate 0.58% among 360,000; in the data active = inhibition above about 36%
# Rpn11 inh conf – Rpn11 (PSMD14) deubiquitinase inhibitors, confirmation, biochemical, fluorescence polarization, single concentration; shares compounds with Rpn11 block; purified human 26S proteasome, Ub4-pepOG fluorescence polarization; proteasome pretreated with epoxomicin; inhibition, % at 20 µM; hit rate 29% among 1,900; AID 602318, 2012
# MMP-2 counter – MMP-2 enzyme inhibition, confirmation, counter-screen for RPN11 inhibitor project, biochemical, fluorescence, single concentration; shares compounds with Rpn11 block; recombinant MMP-2, FRET peptide cleavage fluorescence; inhibition, % at 20 µM; hit rate 4% among 1,900; AID 602330, 2012;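 note: human MMP-2 activated beforehand with APMA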
# Target sequence (P08253 whole entry, looked up): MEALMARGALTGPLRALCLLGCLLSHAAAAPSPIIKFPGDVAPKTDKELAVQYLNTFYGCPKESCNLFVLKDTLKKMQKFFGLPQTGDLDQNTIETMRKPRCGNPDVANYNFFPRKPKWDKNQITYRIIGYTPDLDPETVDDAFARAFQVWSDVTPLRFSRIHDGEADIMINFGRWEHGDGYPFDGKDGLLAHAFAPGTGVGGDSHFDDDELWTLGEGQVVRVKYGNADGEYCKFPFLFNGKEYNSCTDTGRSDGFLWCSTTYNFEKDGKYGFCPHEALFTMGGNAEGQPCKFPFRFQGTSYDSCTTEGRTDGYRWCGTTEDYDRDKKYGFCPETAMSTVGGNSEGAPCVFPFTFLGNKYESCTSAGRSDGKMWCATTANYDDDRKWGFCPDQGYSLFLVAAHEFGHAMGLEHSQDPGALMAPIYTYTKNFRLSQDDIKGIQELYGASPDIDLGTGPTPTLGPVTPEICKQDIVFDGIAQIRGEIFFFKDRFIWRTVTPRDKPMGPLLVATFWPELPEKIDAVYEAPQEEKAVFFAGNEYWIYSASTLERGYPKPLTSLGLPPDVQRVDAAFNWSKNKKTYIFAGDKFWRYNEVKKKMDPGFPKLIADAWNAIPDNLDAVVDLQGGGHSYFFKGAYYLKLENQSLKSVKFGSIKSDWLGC
# Thrombin inh – bovine thrombin protease inhibition, confirmation, counter-screen for Rpn11 inhibitor project, biochemical, fluorescence polarization, single concentration. shares compounds with Rpn11 block. bovine thrombin cleavage of Ub4-pepOG. inhibition, % at 20 µM. hit rate 13% among 1,900. AID 602333, 2012;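 active = mean inhibition at least 40% at 20 µM, or signal 3 deviations below plate average, so some actives read negative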;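 note: plate controls were thrombin with DMSO for no effect and buffer wells lacking thrombin for full effect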
# * marks the source's active call; other numbers are inactive results; nt = no result given; + = active, no number; ! = a repeat was not active. Cut-off read from the data, not from the text of the source, unless noted: active = inhibition above about 40%; inactive = the rest.
SMILES,HNF4A DNA FP,Tb MetRS inh,Rpn11 block,CSN inh,PREPL inh,Neddylation inh,Rpn11 inh conf,MMP-2 counter,Thrombin inh
COc1cc([N+](=O)[O-])cc(/C=N/NC(=O)c2cc(-c3ccccc3)nc3ccccc23)c1O,17,0,89*,24,8,1,68*,31,11
CCCNC(=O)N1C[C@H](O)COC[C@@H]2O[C@@H](CC(=O)NCCCN3CCOCC3)CC[C@H]21,2,-1,nt,-1,nt,4,nt,nt,nt
Oc1ccccc1-c1nc(NCc2ccco2)c2ccccc2n1,0,-2,0,3,16,-217,nt,nt,nt
CC(C)(C)n1cnc2cc(NCc3ccccc3O)ccc21,-1,-1,-4,-2,19,9,nt,nt,nt
Cc1ccccc1CC(=O)Nc1ccc(C(=O)N2CCCC2)cc1,13,0,39*,0,4,-9,3,-28,-12
COc1cc(/C=C(\C#N)C(=O)N2CCc3ccccc32)ccc1O,0,0,81*,8,7,-18,11,-16,10
CC(=O)OC1C(=O)N(Cc2ccccc2)C1c1ccc(C)cc1 (centres undefined),0,0,-5,4,nt,9,nt,nt,nt
CCCc1nc2c3ccccc3ccn2c1Cc1ccc(C)cc1,8,0,43*,11,nt,0,35,25,19
CCc1ccc(NC(=O)C2CCN(S(=O)(=O)c3ccc4c(c3)NC(=O)C(C)S4)CC2)cc1 (centres undefined),18,-1,69*,6,14,-4,87*,25,33
Cc1cc(C(=O)c2cccs2)c(N)s1,19,0,53*,24,20,-3,50*,-26,39
Cc1c(N=C2Nc3cccc4cccc2c34)c(=O)n(-c2ccccc2)n1C,43*!,0,nt,19,0,-16,-10,-38,+
CCN(CC)c1ccc(N2C(=O)CSC2=S)cc1,3,0,51*,-6,12,-8,-3,61*,-22
O=C(Cn1cnc2ccccc21)Nc1ccc(C(=O)O)cc1,1,0,2,-8,-5,-5,nt,nt,nt
Cc1ccc(S(=O)(=O)N2CCOCC2)cc1NC(=O)CSc1nnnn1C1CC1,1,0,-5,-2,nt,-6,nt,nt,nt
CC(C)COC(=O)N1CCCCC1c1cc(C(=O)NC(C)C)no1 (centres undefined),-1,0,4,-4,nt,0,nt,nt,nt
CC(OC(=O)C1CC1)C(=O)Nc1cccc(S(=O)(=O)N2CCOCC2)c1 (centres undefined),2,0,3,-1,12,1,nt,nt,nt
CCOc1ccc(CN2CCN(Cc3cccn3-c3nccs3)CC2CCO)cc1 (centres undefined),1,-1,-9,6,3,0,nt,nt,nt
COc1ccc(NC(=O)CNCc2cccs2)c(OC)c1,1,0,-1,3,nt,-6,nt,nt,nt
COc1cc(/C=C(\C#N)C(=O)Nc2ccc3c(c2)OCCO3)ccc1O,7,1,56*,19,-5,-22,2,17,37
COc1ccc(C(=O)/C(C#N)=N/Nc2ccc([N+](=O)[O-])cc2)cc1,16,1,34*,2,28,-116,4,0,-29
N#Cc1c(SCC(=O)Nc2nc3ccc(Br)cc3s2)sc2c(O)cc(=O)[nH]c12,-27,0,105*,29,21,-17,53*,29,-5
C[C@H](NC(=O)c1ncn2c1c(=O)[nH]c1ccc(Br)cc12)c1ccccc1,39,0,+,34,nt,-180,5,-2,-8
O=c1[nH]c(CSc2ncnc3sccc23)nc2cc(C(F)(F)F)ccc12,5,1,49*,16,6,-160,46*,-7,-9
CC(=O)N1CCc2cc(S(=O)(=O)NCC(=O)NCc3ccc(Cl)cc3)ccc21,2,0,1,2,2,-14,nt,nt,nt
CN1CCC(N(C)C(=O)c2sc3cc(F)ccc3c2Cl)CC1,100*,0,109*,3,7,-1,-13,0,-6
SMILES,HNF4A DNA FP,Tb MetRS inh,Rpn11 block,CSN inh,PREPL inh,Neddylation inh,Rpn11 inh conf,MMP-2 counter,Thrombin inh
COc1cccc(-c2nnc(SC(C(=O)c3c[nH]c4ccccc34)c3ccccc3)n2C)c1 (centres undefined),1,1,6,-1,-8,-4,nt,nt,nt
NC(=O)c1ccccc1NC(=O)c1ccc2ccccc2c1,-2,0,2,-2,-12,4,nt,nt,nt
CC1=C(C(=O)N(C)C)CC(CC(=O)NC2CCCCC2)C(=O)N1Cc1ccc(F)cc1 (centres undefined),1,0,-5,-8,nt,2,nt,nt,nt
COc1cc2cc(C(c3nnnn3C3CCCC3)N3CCCCC3)c(=O)[nH]c2cc1OC (centres undefined),-3,0,-4,1,0,28,nt,nt,nt
CNC(=O)c1ccc(-c2sc3nc(N4CCOCC4)c4c(c3c2N)CC(C)(C)OC4)o1,2,0,8,-1,14,nt,nt,nt,nt
COc1ccc(N2CCN(Cc3nc4scc(-c5cccs5)c4c(=O)[nH]3)CC2)cc1,12,0,58*,18,-17,-2,8,17,-11
CC(C)(C)c1ccc(CC(=O)N2CCC2(C)C(=O)N2CCCCC2)cc1 (centres undefined),-1,0,7,0,nt,3,nt,nt,nt
COC(=O)c1cccc(Nc2cc(C)nc(-c3ccccc3O)n2)c1,1,-1,21,-2,18,-214,nt,nt,nt
CC(=O)Nc1cccc(C(=O)OCc2csc(CC(=O)Nc3ccccc3C)n2)c1,3,0,12,8,-10,-16,nt,nt,nt
O=C(NC(=S)NNC(=O)[C@H]1C[C@@H]1c1ccccc1)c1ccc(F)cc1,-2,0,-2,3,19,0,nt,nt,nt
